Data set [1] relates to Rattus norvegicus. The data set is described as follows: Antiinflammatory activity in Wistar rat assessed as inhibition of carrageenan-induced paw edema at 20 mg/kg, po administered 30 mins before carrageenan challenge measured 24 hrs after post drug dose. The format is functional. In outline: (§1)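 Wistar rats (150–200 g), four groups of six. Drug given orally, 0.75–1.0 ml of a suspension in 0.5% w/v sodium CMC (stocks 4, 4.23, 5.99 mg/ml), dose molecularly equivalent to ibuprofen 20 mg/kg. Control group received no drug. Carrageenan 1%, 0.1 ml, injected subplantar into the left hind paw 30 min after dosing. Paw volume measured before and after treatment. Inhibition % = [(Vt−V0)control − (Vt−V0)treated]/(Vt−V0)control × 100. One-way ANOVA versus control.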

Data set [2] deals with Rattus norvegicus. The data set is described as follows: Antiinflammatory activity in Wistar rat assessed as inhibition of carrageenan-induced paw edema at 20 mg/kg, po administered 30 mins before carrageenan challenge measured 3 hrs after post drug dose. The format is functional. Put shortly:
as §1

In data set [3] the test system is Rattus norvegicus. The data set is described as follows: Gastrointestinal toxicity in Wistar rat assessed ulcer index at 100 mg/kg, po after 17 hrs. Conditions: in vivo. More on the design: dose 100 mg/kg, route oral. The data set is classed as organism-based. In outline: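 Adult Wistar rats (150–200 g), four groups of six, fasted 8 h before dosing. Vehicle control, ibuprofen 100 mg/kg, or conjugate at a dose molecularly equivalent to ibuprofen 100 mg/kg. Killed 17 h after dosing, with food and water ad libitum. Gastric mucosa examined with a 4× binocular magnifier. Lesions classed as large (>2 mm), small (1–2 mm) or punctiform (<1 mm) and scored. Index = treated mean score minus control mean score.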

Data set [4] concerns Mus musculus. As to the kind of experiment: Analgesic activity in Swiss albino mouse assessed as protection against acetic acid-induced writhing at 20 mg/kg, po administered 3 hrs mins before acetic acid challenge relative to control. The data set is classed as functional. In outline: (§2)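 Mice, four groups of six: vehicle control 5 ml/kg, or test drug as a homogeneous suspension in 0.5% w/v aqueous sodium CMC (stocks 1, 1.05, 1.49 mg/ml), 0.5–0.6 ml orally, doses molecularly equivalent to ibuprofen 20 mg/kg. Acetic acid given i.p. at 1 ml/100 g body weight. Writhings counted over 10 min. Protection % = 100 − (test/control writhings × 100). Mean ± S.E.M.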

Data set [5] concerns Rattus norvegicus. The data set is described as follows: Antiinflammatory activity in Wistar rat assessed as inhibition of carrageenan-induced paw edema at 29.98 mg/kg, po administered 30 mins before carrageenan challenge measured 3 hrs after post drug dose. The format is functional. In outline:
as §1

The test system of data set [6] is Rattus norvegicus. As to the kind of experiment: Antiinflammatory activity in Wistar rat assessed as inhibition of carrageenan-induced paw edema at 29.98 mg/kg, po administered 30 mins before carrageenan challenge measured 24 hrs after post drug dose. The data set is classed as functional. In outline:
as §1

Data set [7] in a line: Chemical stability assessed as hydrolysis in hydrochloric acid buffer at pH 1.2. The data set is classed as physicochemical. Put shortly: (§3)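 Hydrolysis in HCl (pH 1.2) or phosphate (pH 7.4) buffer, 0.05 M total buffer, ionic strength held at 0.5 M with KCl, 37 °C. Released parent drug measured by UV in a chloroform extract. At pH 7.4, sampled at 0.5–10 h. pH 1.2 assay run 2 h. First-order k = 2.303/t·log(a/(a−x)), t in minutes; half-life derived. Mean of three sets.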

The test system of data set [8] is Mus musculus. As to the kind of experiment: Analgesic activity in Swiss albino mouse assessed as protection against acetic acid-induced writhing at 29.98 mg/kg, po administered 3 hrs mins before acetic acid challenge relative to control. The data set is classed as functional. In outline:
as §2

Data set [9] in a line: Chemical stability assessed as hydrolysis in phosphate buffer at pH 7.4. The format is physicochemical. Put shortly:
as §3

Data set [10] deals with Rattus norvegicus. As to the kind of experiment: Antiinflammatory activity in Wistar rat assessed as inhibition of carrageenan-induced paw edema at 21.15 mg/kg, po administered 30 mins before carrageenan challenge measured 24 hrs after post drug dose. The format is functional. Put shortly:
as §1

For data set [11], the system named is Mus musculus. The data set is described as follows: Analgesic activity in Swiss albino mouse assessed as protection against acetic acid-induced writhing at 21.15 mg/kg, po administered 3 hrs mins before acetic acid challenge relative to control. The format is functional. In outline:
as §2

Data set [12] has as its system Rattus norvegicus. The data set is described as follows: Antiinflammatory activity in Wistar rat assessed as inhibition of carrageenan-induced paw edema at 21.15 mg/kg, po administered 30 mins before carrageenan challenge measured 3 hrs after post drug dose. The data set is classed as functional. Put shortly: as §1

The source of these data is ChEMBL document CHEMBL1154436, “Synthesis, pharmacological activity and hydrolytic behavior of ethylenediamine and benzathine conjugates of ibuprofen” (Eur J Med Chem, 2008).

As for `CC(C)Cc1ccc(C(C)C(=O)O)cc1` (stereo not given) [IBUPROFEN], the inhibition in vivo at 20 mg/kg in the data set on Rattus norvegicus [1] came to 35.6%; with Rattus norvegicus [2] it was 52.1%. In the data set on Rattus norvegicus [3], this compound yielded a UI of 13.51. Also, the Activity with Mus musculus [4] is given as 23.42%.
As to `CC(C)Cc1ccc(C(C)C(=O)N(CCN(Cc2ccccc2)C(=O)C(C)c2ccc(CC(C)C)cc2)Cc2ccccc2)cc1` (mixture of isomers), the inhibition in vivo at 29.98 mg/kg in the data set on Rattus norvegicus [5] came out at 53.5%; in the data set on Rattus norvegicus [6], 32.4%. Besides, the Stability entry in [7] was “Stable”. Moreover, in the data set with Mus musculus [8], the Activity is recorded as 35.84%. Also, in [9], the half-life worked out at 1.38 h.
Regarding `CC(C)Cc1ccc(C(C)C(=O)NCCNC(=O)C(C)c2ccc(CC(C)C)cc2)cc1` (mixture of isomers), the figures for the inhibition in vivo at 21.15 mg/kg in the data set on Rattus norvegicus [10] and in the data set on Rattus norvegicus [12] were 38% and 48%, respectively. Besides, the Activity with Mus musculus [11] is listed as 29.63%. The same compound came in with a UI in the data set with Rattus norvegicus [3] of 4.63. For the same compound, the Stability entry in data set [7] is “Stable”. In data set [9], the half-life was 1.16 h.
